Each structure is given as a SMILES string. Activity calls are given as the source filed them. No cut-off for these calls is given here.

Series [1] concerns RAW264.7. Description: Antiinflammatory activity in mouse RAW264.7 cells assessed as decrease in LPS-induced NO production after 18 hrs by DAN assay. In kind it is functional, cell-based. The essentials:
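RAW 264.7 cells at 2×10^5 cells/mL, 24 h, medium refreshed, then LPS 100 ng/mL with or without graded compound for 18 h; nitrite in medium reacted with 2,3-diaminonaphthalene (0.05 mg/mL in 0.62 M HCl), 15 min in dark, as NO readout. n = 3, mean ± SD.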

Another series relates to HEK293. The series can be described thus: Cytotoxicity against HEK293 cells expressing human TLR7 assessed as reduction in cell viability up to 20 uM after 24 hrs by WST-1 assay. Type of series: cell-based. The note with it: hek293, 24 h. The essentials:
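HEK hTLR7 cells seeded 5×10^4/well, 24 h, then exposed to a concentration series for 24 h; WST-1 reagent added at 37 °C until colour developed (30 min–2 h), absorbance 450 nm.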

In series [2] the test system is RAW264.7. The series can be described thus: Antiinflammatory activity in mouse RAW264.7 cells assessed as decrease in LPS-induced TNFalpha production preincubated for 30 mins followed by LPS stimulation measured after 18 hrs by ELISA. In kind it is functional, cell-based. The essentials:
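RAW 264.7 cells, 1.5×10^6/well, 24 h, medium refreshed; pretreated with increasing compound 30 min, then LPS 100 ng/mL for 18 h; supernatant TNF-α quantified by sandwich ELISA against recombinant mouse standards.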

Series [3] addresses T1, Toll-like receptor 7 (Homo sapiens) (UniProt Q9NYK1).
T1 sequence (whole entry): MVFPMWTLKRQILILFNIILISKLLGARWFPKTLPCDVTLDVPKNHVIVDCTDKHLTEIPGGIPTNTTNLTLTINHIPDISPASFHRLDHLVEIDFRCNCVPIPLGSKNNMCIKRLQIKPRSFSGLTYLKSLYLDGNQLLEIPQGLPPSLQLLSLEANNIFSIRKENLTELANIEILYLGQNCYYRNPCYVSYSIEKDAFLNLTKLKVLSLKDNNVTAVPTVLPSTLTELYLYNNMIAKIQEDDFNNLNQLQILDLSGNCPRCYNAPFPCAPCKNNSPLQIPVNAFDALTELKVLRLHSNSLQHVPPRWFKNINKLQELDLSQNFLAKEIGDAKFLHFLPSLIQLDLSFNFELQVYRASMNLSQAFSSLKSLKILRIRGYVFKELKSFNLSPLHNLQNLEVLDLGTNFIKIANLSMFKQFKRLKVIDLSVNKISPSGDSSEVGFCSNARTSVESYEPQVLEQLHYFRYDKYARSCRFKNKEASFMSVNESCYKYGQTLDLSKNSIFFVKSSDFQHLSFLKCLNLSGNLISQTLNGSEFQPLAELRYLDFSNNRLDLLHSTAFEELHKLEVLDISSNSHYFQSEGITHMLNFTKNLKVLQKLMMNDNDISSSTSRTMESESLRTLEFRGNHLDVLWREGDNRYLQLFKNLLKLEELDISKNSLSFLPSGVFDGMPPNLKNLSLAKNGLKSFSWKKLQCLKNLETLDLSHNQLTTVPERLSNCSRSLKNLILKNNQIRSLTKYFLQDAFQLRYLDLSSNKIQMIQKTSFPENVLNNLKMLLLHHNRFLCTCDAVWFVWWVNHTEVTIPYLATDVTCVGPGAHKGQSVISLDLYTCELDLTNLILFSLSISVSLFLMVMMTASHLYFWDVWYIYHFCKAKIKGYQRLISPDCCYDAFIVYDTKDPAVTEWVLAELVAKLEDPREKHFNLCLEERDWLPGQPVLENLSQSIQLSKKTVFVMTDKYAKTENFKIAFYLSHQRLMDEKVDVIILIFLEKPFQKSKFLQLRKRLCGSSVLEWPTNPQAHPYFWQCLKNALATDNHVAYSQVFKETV
Description: Inhibition of human TLR7 expressed in HEK293 cells assessed as decrease in R848-induced NF-kappaB activation-mediated SEAP production at 5 uM after 24 hrs by Quanti-blue-based assay relative to control. In kind it is cell-based.

Series [4] addresses Inhibitor of nuclear factor kappa-B kinase subunit alpha/beta (Mus musculus) (UniProt Q60680+O88351). Description: Inhibition of IKK-alphabeta in mouse RAW264.7 cells assessed as reduction in LPS-induced IKK-alphabeta phosphorylation at 1 to 10 uM preincubated for 1 hr followed by LPS stimulation for 15 to 30 mins by Western blot method. In kind it is cell-based. An outline of the steps: (§1)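 RAW 264.7 cells, 3×10^6 per dish overnight, pretreated 1 h with 1, 5 or 10 µM, then LPS 100 ng/mL for 15 or 30 min; nuclear/cytoplasmic lysates (20–30 µg) run on 10% SDS-PAGE, immunoblotted for phospho/total proteins, GAPDH loading control, ECL, densitometry; three independent experiments.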

In series [5] the target is T1, Toll-like receptor 7 (Homo sapiens). The series can be described thus: Antagonist activity at human TLR7 expressed in HEK293 cells assessed as decrease in R848-induced NF-kappaB activation-mediated SEAP production at 10^-9 to 10^-5 M after 24 hrs by Quanti-blue-based assay. Type of series: cell-based. The essentials:
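HEK293 cells stably carrying a human TLR plus an NF-κB-driven SEAP reporter, seeded 5×10^4/well for 24 h at 37 °C, then stimulated: Pam3CSK4 100 µg/mL (TLR1/2), Pam2CSK4 100 µg/mL, poly I:C 5 µg/mL (TLR3), LPS 20 ng/mL (TLR4), flagellin 100 ng/mL (TLR5), R848 1 µg/mL (TLR7, TLR8), CpG-ODN2006 1 µg/mL (TLR9). After 24 h with compound, supernatant mixed with QUANTI-Blue, 1 h 37 °C, OD 620 nm.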

Series [6] concerns HeLa. Description: Induction of apoptosis in human HeLa cells after 24 hrs by Annexin-V FITC/propidium iodide staining based flow cytometry. Type of series: functional, cell-based. The essentials: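 HeLa cells, 3×10^5/well, attached 24 h, then DMSO or 5, 10, 20 µM for 24 h; harvested with EDTA-free 0.25% trypsin, Annexin V-FITC/PI double stained, flow cytometry; early plus late apoptotic fractions counted; three independent experiments.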

In series [7] the test system is HeLa. The series can be described thus: Cell cycle arrest in human HeLa cells assessed as accumulation at G2/M phase at 20 uM after 24 hrs by propidium iodide staining based flow cytometry (reference value: 15.7%). In kind it is functional. The essentials: (§2)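 HeLa cells, 3×10^5/well, attached overnight, switched to serum-free medium for synchronisation, then DMSO or 5, 10, 20 µM for 24 h; cells fixed, PI-stained, G0/G1, S and G2/M fractions by flow cytometry; n = 3, mean ± SD.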

The target of series [8] is NF-kappa-B inhibitor alpha (Mus musculus) (UniProt Q9Z1E3). Description: Inhibition of LPS-induced IkB-alpha phosphorylation in mouse RAW264.7 cells at 1 to 10 uM preincubated for 1 hr followed by LPS stimulation for 15 to 30 mins by Western blot method. Type of series: cell-based. The essentials:
as §1

Series [9] concerns RAW264.7. Description: Inhibition of LPS-induced JNK phosphorylation in mouse RAW264.7 cells at 1 to 10 uM preincubated for 1 hr followed by LPS stimulation for 15 to 30 mins by Western blot method. In kind it is cell-based. The essentials: as §1
The subject of series [10] is HeLa. The series can be described thus: Cell cycle arrest in human HeLa cells assessed as accumulation at S phase at 5 uM after 24 hrs by propidium iodide staining based flow cytometry (reference value: 34.9%). Type of series: functional. An outline of the steps:
as §2

Chain of NF-kappa-B inhibitor alpha (Mus musculus) (Q9Z1E3 whole entry): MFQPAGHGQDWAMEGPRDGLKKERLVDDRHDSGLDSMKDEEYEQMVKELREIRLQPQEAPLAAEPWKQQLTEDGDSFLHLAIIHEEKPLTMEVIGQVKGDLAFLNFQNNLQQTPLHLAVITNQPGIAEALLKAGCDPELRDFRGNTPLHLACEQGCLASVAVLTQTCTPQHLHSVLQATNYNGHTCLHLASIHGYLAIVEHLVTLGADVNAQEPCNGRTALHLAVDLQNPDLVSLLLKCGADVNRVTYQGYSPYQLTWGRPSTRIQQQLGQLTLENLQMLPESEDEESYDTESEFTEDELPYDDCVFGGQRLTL

As for `O=C(NNC(=O)c1csc(-c2ccc(Cl)cc2Cl)n1)c1ccccn1`, in the series on RAW264.7 [1], the result was Active. The Activity result in the series with HEK293 was “Non-Toxic”; in the series with RAW264.7 [2] it was “Dose-dependent effect”; with HeLa [6], “Dose-dependent effect”; in the series with HeLa [7] it was 3.9%; in the series with HeLa [10], 48.4%. In addition, in series [3], the inhibition is 99.6%. Moreover, the inhibition entry in [4], in series [5] and in [8] was “Active” throughout. The inhibition result with RAW264.7 [9] was “inactive”.

For the origin of these results see ChEMBL document CHEMBL4190396, “Discovery of Novel Small-Molecule Inhibitors of NF-κB Signaling with Antiinflammatory and Anticancer Properties” (J Med Chem, 2018).
